The values below come from paper PMC4832564 (Amyloid : the international journal of experimental and …, 2015).

Read-outs that look alike come from different tables or passages of the source. Where no end group is shown, it is not given here.

One data set has as its system systemic AA amyloid. It counts as in vivo, mouse. Particulars: mice with systemic visceral AA amyloidosis, 2 h post-injection iv; triplicate.
For data set [1] the following is noted: mouse, in vivo, iv.
Data set [2] deals with synthetic rVλ6Wil fibrils. It is filed as binding, human. The note with it: for % bound relative to no inhibitor: 50 μg rVλ6Wil fibrils, mean of duplicate experiments. A digest of the protocol: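 ¹²⁵I-p5 or ¹²⁵I-RAGE VC1 (chloramine T iodination) pre-incubated 30 min RT with AGE-BSA, BSA, enoxaparin or E. coli-expressed human S100B (100, 4 or 1 μM). 50 μg fibrils from E. coli-made rVλ6Wil then added in PBS/0.05% tween 20 (S100B: TBS with 1 mM CaCl₂) and rotated 1 h RT. Spun twice at 16 000 × g, 10 min each. Pellet and supernatant gamma-counted; % bound relative to no inhibitor; mean of duplicate experiments.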

For data set [3], the system named is heparin and synthetic amyloid fibrils. The note with it: cited from earlier work.
The target in data set [4] is Synthetic amyloid fibrils of human islet amyloid polypeptide (IAPP) (human) (UniProt P10997). The experiment in a line: co-sedimentation.
Sequence of Synthetic amyloid fibrils of human islet amyloid polypeptide (IAPP) (human) (P10997 34-70): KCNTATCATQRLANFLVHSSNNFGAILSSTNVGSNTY
For data set [5], the target named is Synthetic amyloid fibrils of the recombinant λ6 variable domain from patient Wil (rVλ6Wil) (human). The experiment in a line: co-sedimentation.
The target in data set [6] is Synthetic amyloid fibrils of Aβ(1–40). The experiment in a line: co-sedimentation.
Data set [7] deals with Synthetic amyloid fibrils of the recombinant λ6 variable domain from patient Wil (rVλ6Wil) (human). The experiment in a line: co-sedimentation. This is another data set of the same source.

Take “99mTc-p5: peptide p5 radiolabeled with 99mTc (CGGYSKAQKAQAKQAKQAQKAQKAQAKQAKQ; also: 99mTc radiolabel)”: in the data set on systemic AA amyloid, the “distribution of radiotracer by SPECT/CT in AA mice” value is “coincident retention of both radiotracers in the amyloid-laden liver and spleen”. For the same molecule, in data set [1], the “T:M ratio, Heart” value came to 2.75; the “T:M ratio, L. Kidney” value came out at 659.97; the “T:M ratio, Liver” value came out at 12.44; the “T:M ratio, Low. Intestine” value amounted to 14.55. In addition, in data set [1], the “T:M ratio, Muscle” value turned out to be 1.00; the “T:M ratio, Pancreas” value is 3.92; the “T:M ratio, R. Kidney” value is given as 711.82; the “T:M ratio, Spleen” value is recorded as 4.65. Further, in data set [1], the “T:M ratio, Stomach” value turned out to be 9.62 and the “T:M ratio, Up. Intestine” value was found to be 8.88.
For “125I-p5: peptide p5 radioiodinated with 125I (CGGYSKAQKAQAKQAKQAQKAQKAQAKQAKQ; also: 125I radiolabel)”, the entries for the “% bound relative to no inhibitor” value in data set [2] (PBS) and in data set [2] (TBS with 1 mM CaCl2) were 100.0% and 76.5%, respectively.
Turning to “CGGYSKAQKAQAKQAKQAQKAQKAQAKQAKQ [p5]”, in data set [2] (125I-labelled, BSA added (100 μM in Table 1)), the “decrease in binding to fibrils on addition of BSA” value is ~ 30%. In addition, the “decrease in binding with the synthetic amyloid fibrils” value in data set [2] (125I-labelled, Enoxaparin 100 μM) was found to be 13%. Besides, the “decrease in binding to fibrils on addition of S100B” value in data set [2] (125I-labelled, human recombinant S100B, in the presence of 1 mM CaCl2) is listed as 20%. For the same molecule, in data set [2] (125I-labelled, pre-incubation with AGE-BSA at 100 μM), the “reduction of reactivity with rVλ6Wil fibrils” value is given as ~ 90%.
Regarding “GGGYSRAQRAQARQARQAQRAQRAQARQARQ [p5R]”, the “affinity relative to p5” value in data set [3] is “higher affinity for both heparin and synthetic amyloid fibrils”.
For the molecule “Recombinant human RAGE VC1 (soluble recombinant variable and constant-1 domains of RAGE) (domain or fragment)”, in data set [4], the % reduction of ^125I-p5R binding to IAPP fibrils came to 70% and the % reduction of ^125I-p5 binding to IAPP fibrils was 90%. Moreover, in data set [5], the % bound relative to no inhibitor (no inhibitor, PBS) came to 100%; the % bound relative to no inhibitor (no inhibitor, TBS with 1 mM CaCl2) is 102%; the % bound relative to no inhibitor, with 4 μM enoxaparin was 102%; the % bound relative to no inhibitor, with 100 μM enoxaparin was 94%.
As to CGGYSKAQKAQAKQAKQAQKAQKAQAKQAKQ (not fully specified; also: 99mTc-labeled in imaging studies) [Peptide p5], the % bound to the fibril pellet in data set [6] is > 50%. In data set [7], the % bound relative to no inhibitor (no inhibitor, PBS) was 100%; the % bound relative to no inhibitor (no inhibitor, TBS with 1 mM CaCl2) turned out to be 76.5%; the % bound relative to no inhibitor, with 4 μM enoxaparin came to 97.6%; the % bound relative to no inhibitor, with 100 μM enoxaparin amounted to 87.4%. Further, the % bound to the fibril pellet in data set [7] was > 50%.
For GGGYSRAQRAQARQARQAQRAQRAQARQARQ (also: radioiodinated (125I, chloramine T)) [Peptide p5R], the % bound to the fibril pellet in data set [6] and in data set [7] was > 50% each time.
